Data reported in PubChem BioAssay AID449761 (Broad Institute, 2010).
Results filed as inconclusive are left out. Active and inactive are the calls of the source.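 Rule for the calls: active = compounds raising caspase signal with fitted AC50 no more than tenfold above the top tested dose; inconclusive = flat curve at 30 to 70% activity, or unusable fit; inactive = the rest.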

Tested on: MEF WT non-primed, caspase-Glo luminescence, 3 h
Test: caspase activity of non-primed cells – cell-based, caspase-Glo luminescence, 3 h, counter-screen for Bcl2-A1 inhibitor project, dose response (AID 449761)
Summary of the method: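 Incubation: 3 h compound at 37 °C, 1 h reagent at RT / System: Non-primed wild-type MEF cells / Signal: CaspaseGlo luminescence, reagent diluted 1:1 in 50 mM HEPES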

Question: `Cn1c(=NC(=O)CCl)sc2ccccc21` was tested. Which AC50 did it give?
Answer: Its AC50 is > 35 µM (inactive).

Question: With `CC1CC(C)CN(C(=O)c2ccc(-c3ccc([N+](=O)[O-])cc3)o2)C1` (centres undefined) as the molecule, how does the AC50 read?
Answer: Its AC50 is > 35 µM (inactive).

Question: Which AC50 does the source give for `Nc1c(C(=O)Nc2ccc(S(=O)(=O)N3CCCC3)cc2)sc2nc3ccc(OC(F)(F)F)cc3cc12` here?
Answer: Its AC50 is 30.7 µM.

Question: `COc1ccc2c(c1)CCc1c(C(=O)Nc3cc(C)n(Cc4ccc(Cl)cc4)n3)noc1-2` was tested. Which AC50 did it give?
Answer: The AC50 was 14.2 µM.

Question: `CN(c1ccccc1)c1ccc(/C=C/[N+](=O)[O-])cc1` was tested. Which AC50 did it give?
Answer: Its AC50 is 8.45 µM.

Question: For `CCOc1ccc(NCc2cccn2-c2nnc(N3CCC(C(=O)NCCCN4CC(C)CC(C)C4)CC3)s2)cc1` (centres undefined), which AC50 is on record?
Answer: Its AC50 is > 35 µM (inactive).

Question: With `Cc1ccc(NC(=O)c2ccc(N/N=C/c3cccc(O)c3)c([N+](=O)[O-])c2)cc1` as the molecule, how does the AC50 read?
Answer: The AC50 was 29.8 µM.

Question: `Cc1cccc(CS(=O)(=O)c2ncc(Cl)c(C(=O)Nc3nnc(C(C)C)s3)n2)c1` was tested. Which AC50 did it give?
Answer: Its AC50 is > 35 µM (inactive).

Question: Which AC50 does the source give for `O=C(N=Nc1c(O)[nH]c2ccc([N+](=O)[O-])cc12)c1cc(-c2ccccc2Cl)nc2ccccc12` here?
Answer: The AC50 was > 35 µM (inactive).

Question: How did the AC50 turn out when `COc1ccc(OC)c2sc(N(CCCN(C)C)C(=O)c3ccc(S(=O)(=O)N4CCc5ccccc5C4)cc3)nc12` was run?
Answer: The AC50 was > 35 µM (inactive).

Question: For `CC(C)(C)c1ccc(C(=O)Nc2ccc(O)c3c(=O)cc(-c4cccc(Cl)c4)oc23)cc1`, which AC50 is on record?
Answer: The AC50 was > 35 µM (inactive).

Question: Which AC50 does the source give for `COC(=O)[C@@]1(C)CC[C@]2(C)CC[C@@]3(C)C(=CC(=O)C4[C@@]5(C)CC[C@H](O)C(C)(C)[C@@H]5CC[C@]43C)[C@H]2C1` (some centres undefined) here?
Answer: The AC50 was > 35 µM (inactive).

Question: How did the AC50 turn out when `Cc1cccc(NC(=O)CSc2nc(C)c(CC(=O)c3ccc(Br)cc3)c(C)c2C#N)c1C` was run?
Answer: The AC50 was > 35 µM (inactive).

Question: With `COc1ccc(NC(=O)c2cccc3c2C(=O)c2ccc(-c4ccc(F)cc4OCc4ccccc4)cc2S3(=O)=O)cc1` as the molecule, how does the AC50 read?
Answer: The AC50 was > 35 µM (inactive).

Question: With `Cc1ccc(-c2nc(NC(=O)c3nn(C)cc3[N+](=O)[O-])sc2C)cc1C` as the molecule, how does the AC50 read?
Answer: The AC50 was 5.21 µM.

Question: `CCOc1cc(/C=C2/C(=N)N3C=CSC3=NC2=O)ccc1OCCCOc1ccccc1C` was tested. Which AC50 did it give?
Answer: Its AC50 is 8.09 µM.

Question: Which AC50 does the source give for `N#CC(C#N)=C1C=CC=CN1/C(=C\c1ccccc1Cl)C(=O)c1ccccc1` here?
Answer: Its AC50 is 5.01 µM.

Question: For `COc1ccccc1-c1cc(C(F)(F)F)nc(S(=O)(=O)CCCC(=O)N2CCOCC2)n1`, which AC50 is on record?
Answer: The AC50 was 8.99 µM.

Question: With `Cc1nn(-c2ccccc2)c(C)c1/C=N/NC(=O)CSc1nc2ccccc2c(=O)n1-c1ccc(Br)cc1` as the molecule, how does the AC50 read?
Answer: Its AC50 is 36 µM.

Question: With `CCc1ccc2nc(N(CCCN(C)C)C(=O)c3ccc(S(=O)(=O)N4CCc5ccccc5C4)cc3)sc2c1` as the molecule, how does the AC50 read?
Answer: The AC50 was > 35 µM (inactive).

Question: How did the AC50 turn out when `CC(=O)Nc1ccc(NC(=O)C(C)OC(=O)/C=C/c2cn(-c3ccccc3)nc2-c2cccnc2)cc1` (centres undefined) was run?
Answer: The AC50 was 25 µM.

Question: How did the AC50 turn out when `Cc1cc(NC(=O)CSc2nc3cc(Cl)ccc3c(=O)n2Cc2ccco2)no1` was run?
Answer: The AC50 was > 35 µM (inactive).

Question: How did the AC50 turn out when `N#Cc1c(C(F)(F)F)cc(-c2ccccc2)nc1SCC(=O)Nc1sc2c(c1C#N)CCC2` was run?
Answer: The AC50 was > 35 µM (inactive).

Question: `CCOC(=O)c1c(C)oc2c1c(CN1CCN(C(=O)OCC)CC1)c(O)c1ccccc12` was tested. Which AC50 did it give?
Answer: Its AC50 is 20.8 µM.

Question: For `COC(=O)CSc1nc(N)c2c3c(sc2n1)C(c1ccccc1)SC(c1ccccc1)C3` (centres undefined), which AC50 is on record?
Answer: The AC50 was > 35 µM (inactive).

Question: `CC(C)c1cccc(-c2ccc3c(c2)S(=O)(=O)c2cccc(C(=O)NCc4ccccc4Cl)c2C3=O)c1` was tested. Which AC50 did it give?
Answer: The AC50 was > 35 µM (inactive).

Question: For `CCc1ccc(Nc2n[n+](-c3ccccc3)c(/C=C/c3ccccc3)s2)cc1`, which AC50 is on record?
Answer: Its AC50 is 9.79 µM.

Question: `COc1cc(/C=C(/C#N)C(=O)Nc2ccc(Cl)cc2)ccc1Oc1nc(Cl)ncc1F` was tested. Which AC50 did it give?
Answer: The AC50 was > 35 µM (inactive).

Question: `CN(C)C/C=C(\c1ccc(Br)cc1)c1cccnc1` was tested. Which AC50 did it give?
Answer: The AC50 was > 35 µM (inactive).

Question: Which AC50 does the source give for `COc1ccc(N(C(=O)CCl)C(C(=O)NCCc2ccccc2)c2cccs2)cc1Cl` (centres undefined) here?
Answer: The AC50 was 27.4 µM.

Question: For `CC(=O)OC(C)(C)/C=C/C(=O)[C@](C)(O)C1[C@H](O)C[C@@]2(C)C3CC=C4C(C[C@H](O)C(=O)C4(C)C)[C@]3(C)C(=O)C[C@]12C` (some centres undefined), which AC50 is on record?
Answer: Its AC50 is > 35 µM (inactive).

Question: With `Cc1cc(=O)[nH]c(SCC(=O)Nc2ccc(Br)cc2)c1C#N` as the molecule, how does the AC50 read?
Answer: The AC50 was > 35 µM (inactive).

Question: With `O=C(Nc1ccc2oc(-c3ccccc3F)nc2c1)c1ccccc1F` as the molecule, how does the AC50 read?
Answer: Its AC50 is > 35 µM (inactive).

Question: Which AC50 does the source give for `CCS(=O)(=O)c1ncc(Cl)c(C(=O)Nc2ccc(S(=O)(=O)N3CCC(C)CC3)cc2)n1` here?
Answer: Its AC50 is > 35 µM (inactive).

Question: For `O=C(NC1CCCCC1)C(c1ccc(F)cc1)N(CCc1ccccc1)C(=O)CN1C(=O)c2ccccc2S1(=O)=O` (centres undefined), which AC50 is on record?
Answer: Its AC50 is 19.6 µM.

Question: For `CCOc1cc(C(=O)CSc2nnc(CNc3ccc(Cl)cc3)o2)ccc1NC(=O)CC`, which AC50 is on record?
Answer: Its AC50 is 16 µM.

Question: With `CCc1ccc(NC(=O)c2nc(S(=O)(=O)Cc3ccccc3)ncc2Cl)cc1` as the molecule, how does the AC50 read?
Answer: Its AC50 is > 35 µM (inactive).

Question: With `O=[N+]([O-])/C=C/c1ccc2c(ccn2Cc2ccccc2)c1` as the molecule, how does the AC50 read?
Answer: The AC50 was 12.6 µM.

Question: For `Clc1ccccc1CN(Cc1ccccc1)c1ncnc2nc[nH]c12`, which AC50 is on record?
Answer: Its AC50 is > 35 µM (inactive).

Question: `COc1ccc(-c2cc(=O)oc3c(C)c(OC(=O)c4cccs4)ccc23)cc1` was tested. Which AC50 did it give?
Answer: Its AC50 is 29.1 µM.

Question: With `COc1ccc(C(=O)/C=C/C(=O)N(CC(=O)NC2CCCCC2)Cc2cccs2)c(O)c1` as the molecule, how does the AC50 read?
Answer: Its AC50 is 23.7 µM.

Question: `CCc1ccccc1NC(=O)C(CC)Sc1nc2cc3c(cc2c(=O)n1Cc1ccco1)OCO3` (centres undefined) was tested. Which AC50 did it give?
Answer: Its AC50 is > 35 µM (inactive).

Question: For `O=S1(=O)CCOC[C@H](CC2CCCCC2)N1Cc1cccc(Cl)c1`, which AC50 is on record?
Answer: Its AC50 is > 35 µM (inactive).

Question: With `CN1C2CCC1/C(=C/c1ccccn1)C(=O)/C2=C\c1ccccn1` as the molecule, how does the AC50 read?
Answer: The AC50 was > 35 µM (inactive).
